Source: ChEMBL document CHEMBL1131252, “Rational design and combinatorial evaluation of enzyme inhibitor scaffolds: identification of novel inhibitors of matrix metalloproteinases” (J Med Chem, 1998)
pIC50: −log10 of the molar value.

How the values were obtained:
Matrilysin = molecular target: T1, Matrilysin (Homo sapiens, UniProt P09237); experiment: Inhibition of matrilysin (Matrix metalloprotease-7)
T1 sequence (P09237 whole entry): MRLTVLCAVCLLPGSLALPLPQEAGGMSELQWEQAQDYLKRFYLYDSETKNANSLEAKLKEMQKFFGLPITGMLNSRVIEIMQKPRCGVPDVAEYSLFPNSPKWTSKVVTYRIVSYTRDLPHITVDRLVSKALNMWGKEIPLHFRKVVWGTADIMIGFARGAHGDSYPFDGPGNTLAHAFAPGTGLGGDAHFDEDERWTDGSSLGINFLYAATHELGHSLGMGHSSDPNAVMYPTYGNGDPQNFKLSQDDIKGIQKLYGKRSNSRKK
Procedure, shortened: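 Matrilysin (recombinant C-terminally truncated human) at 0.5 nM final, room temperature, in buffer of 20 mM Hepes, 5 mM CaCl₂, 0.02% Brij35, 0.5 mM cysteine. Inhibitor was added from degassed methanol (2% final) with 3 min preincubation, then 10 μM quenched-fluorescence Mca-PLGL-Dpa-AR-NH₂ substrate. Fluorescence (ex 330/em 430 nm) was read once a minute for 30 min; IC50 came from v_i = v_0/(1+[I]/IC50).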

Interstitial collagenase [1] = molecular target: T2, Interstitial collagenase (Homo sapiens, UniProt P03956); experiment: Inhibition of collagenase-1 (Matrix metalloprotease-1)
T2 sequence (P03956 whole entry): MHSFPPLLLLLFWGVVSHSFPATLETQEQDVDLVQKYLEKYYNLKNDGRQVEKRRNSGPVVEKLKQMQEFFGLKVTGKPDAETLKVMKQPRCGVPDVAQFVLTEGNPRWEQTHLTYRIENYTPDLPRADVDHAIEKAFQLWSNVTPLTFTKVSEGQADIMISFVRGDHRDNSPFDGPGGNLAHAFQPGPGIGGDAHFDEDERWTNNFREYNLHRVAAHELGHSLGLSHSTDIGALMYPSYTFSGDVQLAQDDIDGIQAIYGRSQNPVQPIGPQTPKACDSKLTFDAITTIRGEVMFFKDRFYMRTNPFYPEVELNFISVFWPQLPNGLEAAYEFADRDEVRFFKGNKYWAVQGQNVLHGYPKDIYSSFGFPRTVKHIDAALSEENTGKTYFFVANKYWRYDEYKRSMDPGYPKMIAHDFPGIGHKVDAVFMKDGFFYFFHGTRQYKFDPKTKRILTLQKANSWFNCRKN

[2] = molecular target: T3, Matrix metalloproteinase-9 (Homo sapiens, UniProt P14780); experiment: Inhibition of gelatinase-B (Matrix metalloprotease-9); set-up: species or system Komagataella pastoris
Procedure, shortened: (§1)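 Gelatinase-B, a recombinant C-terminally truncated form expressed in Pichia pastoris, used at 2 nM final. Buffer was 20 mM Hepes, 5 mM CaCl₂, 0.02% Brij35, 0.5 mM cysteine, at room temperature. Inhibitor in degassed methanol (2% final) was added 3 min before 10 μM Mca-Pro-Leu-Gly-Leu-Dpa-Ala-Arg-NH₂. Fluorescence at 330/430 nm was logged per minute for 30 min; IC50 was fitted to v_i = v_0/(1+[I]/IC50).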

Stromelysin-1 [3] = molecular target: T4, Stromelysin-1 (Homo sapiens, UniProt P08254); experiment: Inhibition of stromelysin (Matrix metalloprotease-3)
Procedure, shortened: (§2)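 Stromelysin-1, recombinant human C-terminally truncated form, used at 10 nM final. Conditions: room temperature; Hepes 20 mM, CaCl₂ 5 mM, Brij35 0.02%, cysteine 0.5 mM; inhibitor in degassed methanol (2% final) preincubated 3 min. Reaction started with quenched-fluorescence substrate Mca-PLGL-Dpa-AR-NH₂ (10 μM final), read at ex 330/em 430 nm every minute for 30 min. IC50 came from rate fit v_i = v_0/(1+[I]/IC50).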

Interstitial collagenase [4] = molecular target: T2, Interstitial collagenase; experiment: Inhibition of Matrix Metalloprotease-1
Procedure, shortened: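 Recombinant C-terminally truncated human collagenase-1 at 10 nM final, in 20 mM Hepes, 5 mM CaCl₂, 0.02% Brij35, 0.5 mM cysteine at room temperature. Inhibitor was added in degassed methanol (2% final), then 3 min later 10 μM Mca-Pro-Leu-Gly-Leu-Dpa-Ala-Arg-NH₂. Fluorescence (ex 330/em 430 nm) was read each minute for 30 min; IC50 was fitted as v_i = v_0/(1+[I]/IC50).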

Stromelysin-1 [5] = molecular target: T4, Stromelysin-1; experiment: Inhibition of Matrix Metalloprotease-3; procedure, shortened: as §2
[6] = molecular target: T3, Matrix metalloproteinase-9; experiment: Inhibition of Matrix Metalloprotease-9; procedure, shortened: as §1
Stromelysin-1 [7] = molecular target: T4, Stromelysin-1; experiment: Inhibition of stromelysin-1; procedure, shortened: as §2

T3 sequence (P14780 whole entry, the tested form may be a part): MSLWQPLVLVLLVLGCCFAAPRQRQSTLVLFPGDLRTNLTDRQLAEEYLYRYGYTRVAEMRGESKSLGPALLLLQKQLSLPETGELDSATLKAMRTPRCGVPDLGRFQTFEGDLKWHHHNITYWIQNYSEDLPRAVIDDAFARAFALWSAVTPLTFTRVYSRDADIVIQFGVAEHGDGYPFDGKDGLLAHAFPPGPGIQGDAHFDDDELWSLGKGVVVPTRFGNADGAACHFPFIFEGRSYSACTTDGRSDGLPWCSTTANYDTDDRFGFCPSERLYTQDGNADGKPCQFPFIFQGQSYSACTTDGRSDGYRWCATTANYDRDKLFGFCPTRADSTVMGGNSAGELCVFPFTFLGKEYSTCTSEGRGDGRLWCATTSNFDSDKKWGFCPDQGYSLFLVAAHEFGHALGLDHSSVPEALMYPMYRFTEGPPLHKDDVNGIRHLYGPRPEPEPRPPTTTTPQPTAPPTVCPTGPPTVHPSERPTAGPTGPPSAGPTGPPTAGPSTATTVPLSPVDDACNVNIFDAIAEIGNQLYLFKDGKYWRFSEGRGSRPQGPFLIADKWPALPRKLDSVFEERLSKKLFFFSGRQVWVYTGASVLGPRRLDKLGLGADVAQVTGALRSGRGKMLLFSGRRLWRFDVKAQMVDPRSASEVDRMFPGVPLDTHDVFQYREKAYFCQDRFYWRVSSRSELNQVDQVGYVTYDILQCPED
T4 sequence (P08254 whole entry, the tested form may be a part): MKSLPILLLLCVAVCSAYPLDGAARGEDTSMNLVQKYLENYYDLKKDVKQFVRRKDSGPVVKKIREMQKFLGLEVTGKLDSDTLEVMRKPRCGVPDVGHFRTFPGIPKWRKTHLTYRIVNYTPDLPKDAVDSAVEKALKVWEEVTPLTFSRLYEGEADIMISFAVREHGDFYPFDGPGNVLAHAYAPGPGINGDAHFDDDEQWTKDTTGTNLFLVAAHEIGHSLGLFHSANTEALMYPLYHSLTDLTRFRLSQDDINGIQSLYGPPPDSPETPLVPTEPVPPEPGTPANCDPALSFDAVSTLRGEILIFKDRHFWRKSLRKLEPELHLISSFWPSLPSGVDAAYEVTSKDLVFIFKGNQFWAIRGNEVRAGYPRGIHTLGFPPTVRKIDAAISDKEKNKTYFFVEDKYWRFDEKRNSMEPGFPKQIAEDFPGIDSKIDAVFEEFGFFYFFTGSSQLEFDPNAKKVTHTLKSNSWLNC

Structure (SMILES) | pIC50 (Matrilysin) | pIC50 (Interstitial collagenase [1]) | pIC50 [2] | pIC50 (Stromelysin-1 [3]) | pIC50 (Interstitial collagenase [4]) | pIC50 (Stromelysin-1 [5]) | pIC50 [6] | pIC50 (Stromelysin-1 [7])
O=C1N[C@H](CS)C(=O)N(CC2CCCCC2)[C@H]1CC1CCCCC1 | < 4.40 | 5.59 | 5.15 | < 4.40 | – | – | – | –
CCCC[C@H]1C(=O)N[C@@H](CS)C(=O)N1CC1CCCCC1 | – | – | – | – | 6.66 | 5.47 | 6.43 | –
COc1ccc(CN2C(=O)[C@H](CS)NC(=O)[C@@H]2Cc2ccccc2)cc1 | – | – | – | – | 7.19 | 5.39 | 5.63 | –
CCCCCCCCN1C(=O)[C@H](Cc2cccnc2)NC(=O)[C@H]1CS | – | 5.00 | – | – | – | – | – | –
CCCCN1C(=O)[C@H](CS)NC(=O)[C@@H]1Cc1ccccc1 | – | – | – | – | 6.50 | 4.72 | 5.63 | –
CCCCCCN1C(=O)[C@H](Cc2cccnc2)NC(=O)[C@H]1CS | – | 5.70 | – | – | – | – | – | –

Further lines, results first:

pIC50 (Matrilysin) | pIC50 (Interstitial collagenase [1]) | pIC50 [2] | pIC50 (Stromelysin-1 [3]) | pIC50 (Interstitial collagenase [4]) | pIC50 (Stromelysin-1 [5]) | pIC50 [6] | pIC50 (Stromelysin-1 [7]) | Structure (SMILES)
– | – | – | – | 7.52 | 5.42 | 7.10 | – | COc1ccc(CN2C(=O)[C@H](CS)NC(=O)[C@@H]2CC2CCCCC2)cc1
– | – | – | – | 7.46 | 5.62 | 7.06 | – | O=C1N[C@@H](CS)C(=O)N(Cc2ccc3ccccc3n2)[C@H]1CC1CCCCC1
< 4.40 | 4.85 | < 4.40 | – | – | – | – | < 4.40 | O=C1N[C@H](CS)C(=O)N(CC2CCCCC2)[C@@H]1CC1CCCCC1
5.32 | – | 4.92 | – | – | – | – | < 4.40 | O=C1N[C@@H](CS)C(=O)N(CC2CCCCC2)[C@@H]1CC1CCCCC1
6.23 | 7.33 | 6.95 | 5.64 | 7.33 | 5.54 | 6.92 | – | O=C1N[C@@H](CS)C(=O)N(CC2CCCCC2)[C@H]1CC1CCCCC1
